The subject of data set [1] is Plasmodium berghei. Nature of the data set: Antimalarial activity against Plasmodium berghei ANKA infected in NMRI mice (Mus musculus) assessed as survival rate at 15 mg/kg, perorally administered as single dose. Type of data set: functional. The following applies: route oral. The procedure, abridged: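 Infection: 5 female NMRI mice (20–22 g) per group, inoculated intravenously with 0.2 ml of donor blood at 1 × 10^8 parasitized erythrocytes/ml. Oral administration in 0.5% carboxymethyl cellulose. Survival time recorded up to 30 days after infection and averaged per group.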

A short description of data set [2]: Half life in Wistar rat at 5 mg/kg, iv. The following applies: in vivo. Also on record: dose 5 mg/kg, route intravenous. Type of data set: ADME, organism-based. The procedure, abridged:
(§1)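 Rats dosed with 25 mg/kg p.o. as a 2.5 mg/ml suspension in 0.5% CMC, or with 5 mg/kg i.v. at 1 mg/ml in 10% NMP, 30% PEG 400 and 60% of 10% vitamin E-TPGS. Plasma sampled over time, extracted with acidified acetonitrile (8:1) and quantified by LC-MS, LLOQ 12 ng/ml.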

A further data set concerns Plasmodium falciparum. The experiment in a line: Antimalarial activity against pyrimethamine-resistant Plasmodium falciparum clinical isolate harboring S108N, C59R mutation in DHFR assessed as decrease in parasitaemia. Type of data set: functional, organism-based. In short, it runs like this: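 P. falciparum grown in RPMI 1640 with 10% (v/v) human serum, 25 mM bicarbonate, 2 mM glutamine, 25 mM HEPES, 5 nM para-aminobenzoic acid and 23 nM folic acid. Parasites exposed to a concentration series. Read-out is [3H]hypoxanthine incorporation into nucleic acid. IC50 taken from non-linear regression of the dose–response curve.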

Data set [3] in a line: Volume of distribution in CD-1 mouse at 5 mg/kg, iv. The format is ADME, organism-based. Also on record: dose 5 mg/kg, route intravenous. The following applies: in vivo. In short, it runs like this:
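Mice dosed with 25 mg/kg p.o. as a 2.5 mg/ml suspension in 0.5% CMC, or with 5 mg/kg i.v. at 1 mg/ml in 10% NMP, 30% PEG 400 and 60% of 10% vitamin E-TPGS. Blood sampled at several time points. Plasma extracted with acidified acetonitrile (8:1) and quantified by LC-MS, LLOQ 12 ng/ml.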

The next data set deals with Mus musculus. The experiment in a line: Toxicity in NMRI mice (Mus musculus) infected with Plasmodium berghei ANKA at 3 times 30 mg/kg, perorally measured up to 30 days postinfection. Type of data set: organism-based. Also on record: dose 30 mg/kg, route oral. The following applies: in vivo, po, 720 h.
Data set [4] deals with Plasmodium berghei. The experiment in a line: Antimalarial activity against Plasmodium berghei ANKA infected in NMRI mice (Mus musculus) assessed as reduction in parasitemia at 15 mg/kg, perorally administered as single dose measured on day 3 postinfection. The following applies: route oral. The format is functional. Also on record: scale not given: the % may be the effect or the level left. The procedure, abridged:
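P. berghei ANKA given intravenously to groups of 5 female NMRI mice (20–22 g): 0.2 ml of 1 × 10^8 parasitized erythrocytes/ml from a donor mouse. Oral dosing in 0.5% carboxymethyl cellulose. Parasitemia counted by microscopy. Activity is the control-minus-treated parasitemia difference, expressed as percent of untreated controls.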

A short description of data set [5]: Cmax in Wistar rat at 25 mg/kg, po. Also on record: dose 25 mg/kg, route oral. Type of data set: ADME, organism-based. The following applies: in vivo. In short, it runs like this:
as §1

Each structure is given as a SMILES string.

With `COc1ccc(OC)c(CNc2ccc3nc(N)nc(N)c3c2Cl)c1`, the Survival in the data set on Plasmodium berghei [1] is 6 days. In data set [2], this compound gave a half-life of 3.5 h. Further, the IC50 in the data set on Plasmodium falciparum turned out to be 4.48 nM. For the same compound, the Vd in data set [3] is 2.85 L/kg. Also, the Activity is recorded as 0% with Mus musculus and 73% in the data set with Plasmodium berghei [4]. The same compound yielded a Cmax in data set [5] of 2800 nM.

The values are drawn from ChEMBL document CHEMBL1255487, “Preclinical evaluation of the antifolate QN254, 5-chloro- N'6'-(2,5-dimethoxy-benzyl)-quinazoline-2,4,6-triamine, as an antimalarial drug candidate” (Antimicrob Agents Chemother, 2010).
